Experiments:
[1] = AUC (0 to 24 hrs) in Wistar rat mesenteric lymph at 10 mg/kg, po; format: ADME, organism-based, Mesenteric lymph node; set-up: time < 24 hr, dose 10 mg/kg, route oral; settings: in vivo
[2] = Tmax in Wistar rat mesenteric lymph at 10 mg/kg, po; format: ADME, organism-based, Mesenteric lymph node; set-up: dose 10 mg/kg, route oral
In short: (§1)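 Male Wistar rats given 10 mg/kg orally in 5% DMSO/succinylated gelatin. At selected times, anesthesia with thiobutobarbital 150 mg/kg ip, laparotomy and thoracic lymph duct catheter. Mesenteric lymph collected for at least 10 min, with a plasma sample at mid-collection. Methanol precipitation, then LC-MS-MS with internal standard.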

[3] = Cmax in Wistar rat mesenteric lymph at 10 mg/kg, po; format: ADME, organism-based, Mesenteric lymph node; set-up: dose 10 mg/kg, route oral; in short: as §1
[4] = system: Plasma; experiment: AUC (0 to 24 hrs) in Wistar rat plasma at 10 mg/kg, po; format: ADME, organism-based; set-up: time < 24 hr, dose 10 mg/kg, route oral; settings: in vivo
[5] = Cmax in Wistar rat plasma at 10 mg/kg, po; format: ADME, organism-based; set-up: dose 10 mg/kg, route oral; in short: as §1
[6] = Tmax in Wistar rat plasma at 10 mg/kg, po; format: ADME, organism-based; set-up: dose 10 mg/kg, route oral; in short: as §1
[7] = Lipophilicity, log D of the compound at pH 7.4; format: physicochemical; settings: buffer
[8] = biological target: Sphingosine 1-phosphate receptor 3 (Homo sapiens, UniProt Q99500); experiment: Agonist activity at human recombinant S1P3 receptor expressed in CHO cells assessed as membrane-bound 35S-GTPgammaS incubated 30 mins prior to substrate addition measured after 1 hr by topcount scintillation counting analysis; format: functional, cell-based
[9] = biological target: Sphingosine 1-phosphate receptor 1 (Homo sapiens, UniProt P21453); experiment: Agonist activity at human recombinant S1P1 receptor expressed in CHO cells assessed as membrane-bound 35S-GTPgammaS incubated 30 mins prior to substrate addition measured after 1 hr by topcount scintillation counting analysis; format: functional, cell-based
[10] = system: Rattus norvegicus; experiment: Lymphopenic activity in Wistar rat assessed as reduction in blood lymphocyte count at 10 mg/kg, po after 24 hrs; format: functional
In short: (§2)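 Normotensive male Wistar rats given 1–10 mg/kg by gavage in 5% DMSO/7.5% succinylated gelatin. Blood taken before and 3, 6 and 24 h after dosing, with later times for some compounds. Lymphocytes counted by hematology analyzer. % LC change calculated per animal relative to the predose value (=100%). Mean ± SEM.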

[11] = system: Rattus norvegicus; experiment: Lymphopenic activity in Wistar rat assessed as reduction in blood lymphocyte count at 10 mg/kg, po after 6 hrs; format: functional; set-up: scale not given: the % may be the effect or the level left; in short: as §2
[12] = system: Rattus norvegicus; experiment: Lymphopenic activity in Wistar rat assessed as reduction in blood lymphocyte count at 10 mg/kg, po after 3 hrs; format: functional; set-up: scale not given: the % may be the effect or the level left; in short: as §2
[13] = species: Homo sapiens; experiment: Selectivity ratio of EC50 for human recombinant S1P3 receptor to EC50 for human recombinant S1P1 receptor
In short: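 GDP was 1 μM for S1P1 and 3 μM for S1P3. Compounds (up to 10 μM) were preincubated 30 min at rt, then incubated 1 h at rt. Bound label was counted after filtration. 10 μM S1P defined maximum. EC50s are geometric means of ≥3 independent duplicate runs.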

[14] = system: Rattus norvegicus; experiment: Lymphopenic activity in Wistar rat assessed as reduction in blood lymphocyte count at 10 mg/kg, po after 144 hrs; format: functional; set-up: scale not given: the % may be the effect or the level left; in short: as §2
[15] = system: Rattus norvegicus; experiment: Lymphopenic activity in Wistar rat assessed as reduction in blood lymphocyte count at 10 mg/kg, po after 72 hrs; format: functional; set-up: scale not given: the % may be the effect or the level left; in short: as §2
[16] = system: Rattus norvegicus; experiment: Lymphopenic activity in po dosed Wistar rat assessed as reduction in blood lymphocyte count; format: functional, organism-based; in short: as §2
[17] = Plasma concentration in Wistar rat at 10 mg/kg, po after 24 hrs; format: ADME, organism-based; set-up: dose 10 mg/kg, route oral
[18] = Plasma concentration in Wistar rat at 10 mg/kg, po after 6 hrs; format: ADME, organism-based; set-up: dose 10 mg/kg, route oral
[19] = Plasma concentration in Wistar rat at 10 mg/kg, po after 3 hrs; format: ADME, organism-based; set-up: dose 10 mg/kg, route oral

Sequence of Sphingosine 1-phosphate receptor 3 (Q99500 whole entry): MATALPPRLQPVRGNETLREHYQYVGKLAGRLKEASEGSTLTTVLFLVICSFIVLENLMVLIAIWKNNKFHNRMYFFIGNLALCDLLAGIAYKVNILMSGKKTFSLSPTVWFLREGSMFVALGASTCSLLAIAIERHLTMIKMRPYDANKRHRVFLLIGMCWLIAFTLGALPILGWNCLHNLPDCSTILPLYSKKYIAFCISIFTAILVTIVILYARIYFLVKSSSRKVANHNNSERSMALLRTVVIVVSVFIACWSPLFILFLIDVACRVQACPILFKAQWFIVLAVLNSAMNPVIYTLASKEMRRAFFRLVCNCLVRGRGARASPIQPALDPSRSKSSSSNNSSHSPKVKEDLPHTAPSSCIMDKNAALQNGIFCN
Sequence of Sphingosine 1-phosphate receptor 1 (P21453 whole entry): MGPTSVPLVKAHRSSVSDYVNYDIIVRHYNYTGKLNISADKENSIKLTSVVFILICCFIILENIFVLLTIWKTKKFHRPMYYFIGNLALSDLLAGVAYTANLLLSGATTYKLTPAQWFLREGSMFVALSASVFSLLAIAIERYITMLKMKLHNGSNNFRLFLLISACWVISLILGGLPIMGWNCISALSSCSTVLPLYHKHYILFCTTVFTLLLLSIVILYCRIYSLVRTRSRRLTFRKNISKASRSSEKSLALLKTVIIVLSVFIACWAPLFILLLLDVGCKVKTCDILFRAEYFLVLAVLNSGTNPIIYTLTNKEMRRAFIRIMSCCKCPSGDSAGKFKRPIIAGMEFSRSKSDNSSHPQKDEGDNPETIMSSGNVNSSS

Compound	EC50 [8]	EC50 [9]	other results
CCc1cc(-c2noc(-c3sc(CC)c4c3CCC(C)(C)C4)n2)cc(C)c1OCCNCCC(=O)O	5.8 nM	1.4 nM	AUC [1]: 60400 ng·h/mL; Tmax [2]: 0.75 h; Cmax [3]: 9530 ng/mL; AUC [4]: 16300 ng·h/mL; Cmax [5]: 813 ng/mL; Tmax [6]: 8 h; logD [7]: 4.9
CCc1ccc(-c2nc(-c3cc(C)c(OC[C@@H](O)CNC(=O)CO)c(C)c3)no2)s1			% change in blood lymphocyte count from predose [10]: 12%; Activity [11]: -77%; Activity [12]: -73%
CCCc1sc(-c2nc(-c3cc(C)c(OC[C@@H](O)CNC(=O)CO)c(CC)c3)no2)c2c1CC(C)(C)CC2	11 nM	20 nM	
CCc1cc(-c2noc(-c3sc(OC)c4c3CCC(C)(C)C4)n2)cc(C)c1OC[C@@H](O)CNC(=O)CO	83 nM	1.8 nM	
CCc1sc(C(=O)CCc2cc(C)c(OC[C@@H](O)CO)c(C)c2)c2c1CCCC2	3830 nM	20 nM	
CCc1sc(C(=O)CCc2cc(C)c(OC[C@@H](O)CO)c(C)c2)c2c1CC(C)(C)CC2	126 nM	0.4 nM	
CCc1sc(C(=O)CCc2cc(C)c(OC[C@@H](O)CO)c(C)c2)c2c1CC(CC)(CC)CC2	25 nM	0.4 nM	
CCc1sc(C(=O)CCc2cc(C)c(OC[C@@H](O)CO)c(C)c2)c2c1CC1(CC2)CC1	819 nM	1.1 nM	
CCc1sc(C(=O)CCc2cc(C)c(OC[C@@H](O)CO)c(C)c2)c2c1CC1(CCCC1)CC2	62 nM	0.4 nM	
CCc1cc(-c2noc(-c3sc(CC)c4c3CCCC4)n2)cc(C)c1OC[C@@H](O)CNC(=O)CO	172 nM	0.9 nM	
CCc1cc(-c2noc(-c3sc(CC)c4c3CCC(CC)(CC)C4)n2)cc(C)c1OC[C@@H](O)CNC(=O)CO	1.2 nM	6 nM	
CCc1cc(-c2noc(-c3sc(CC)c4c3CCC3(CC3)C4)n2)cc(C)c1OC[C@@H](O)CNC(=O)CO	24 nM	1.1 nM	
CCc1cc(-c2noc(-c3sc(CC)c4c3CCC3(CCCC3)C4)n2)cc(C)c1OC[C@@H](O)CNC(=O)CO	11 nM	4.7 nM	
Cc1cc(CCC(=O)c2sc(C)c3c2CCC(C)(C)C3)cc(C)c1CCC(=O)O	> 10000 nM	21 nM	
CCc1cc(CCC(=O)c2scc3c2CCC(C)(C)C3)cc(C)c1OC[C@@H](O)CNC(=O)CO	5270 nM	4.8 nM	Ratio EC50 [13]: 100
CCCc1sc(C(=O)CCc2cc(C)c(OC[C@@H](O)CNC(=O)CO)c(CC)c2)c2c1CC(C)(C)CC2	25 nM	1.3 nM	
Cc1cc(CCC(=O)c2sc(C)c3c2CCC(C)(C)C3)cc(C)c1O	> 10000 nM	21 nM	
Cc1cc(CCC(=O)c2sc(C)c3c2CCC(C)(C)C3)cc(C)c1OCCO	4450 nM	19 nM	
Cc1cc(CCC(=O)c2sc(C)c3c2CCC(C)(C)C3)cc(C)c1OCCCO	4450 nM	71 nM	
Cc1cc(CCC(=O)c2sc(C)c3c2CCC(C)(C)C3)cc(C)c1OC[C@@H](O)CO	1400 nM	2.6 nM	Ratio EC50 [13]: 100
Cc1cc(CCC(=O)c2sc(C)c3c2CCC(C)(C)C3)cc(C)c1OC[C@H](O)CO	1100 nM	3.4 nM	Ratio EC50 [13]: 100
Cc1cc(CCC(=O)c2sc(C)c3c2CCC(C)(C)C3)cc(C)c1OCCN	8560 nM	6.1 nM	
Cc1cc(CCC(=O)c2sc(C)c3c2CCC(C)(C)C3)cc(C)c1OCCNCCO	> 10000 nM	11 nM	
Cc1cc(CCC(=O)c2sc(C)c3c2CCC(C)(C)C3)cc(C)c1OCCCNCCO	> 10000 nM	48 nM	

Compound	EC50 [8]	EC50 [9]	other results
CCc1sc(C(=O)CCc2cc(C)c(OCC(O)CO)c(C)c2)c2c1CC(C)CC2 (mixture of isomers)	599 nM	1.6 nM	
CCc1sc(C(=O)CCc2cc(C)c(OCC(O)CO)c(C)c2)c2c1C[C@@H](O)CC2 (mixture of isomers)	> 10000 nM	860 nM	
CCc1sc(C(=O)CCc2cc(C)c(OCC(O)CO)c(C)c2)c2c1C[C@@](C)(O)CC2 (mixture of isomers)	> 10000 nM	79 nM	
CCc1sc(C(=O)CCc2cc(C)c(OCC(O)CO)c(C)c2)c2c1C[C@@H](N(C)C)CC2 (mixture of isomers)	> 10000 nM	1600 nM	
Cc1cc(CCC(=O)c2sc(C)c(CC(C)C)c2C)cc(C)c1OCC(O)CNC(=O)CO (racemic)	5270 nM	2.7 nM	
Cc1cc(CCC(=O)c2ccc(CC(C)C)s2)cc(C)c1OCC(O)CNC(=O)CO (racemic)	590 nM	7.7 nM	
Cc1cc(-c2noc(-c3sc(C)c4c3CCC(C)(C)C4)n2)cc(C)c1OCC(O)CNC(=O)CO (racemic)	15 nM	1.6 nM	Activity [14]: -7%; Activity [15]: -73%; % change in blood lymphocyte count from predose [10]: -77%; Activity [11]: -73%; Activity [12]: -70%
CCc1c(-c2nc(-c3cc(C)c(OCC(O)CNC(=O)CO)c(C)c3)no2)sc(C)c1CC(C)C (racemic)	172 nM	6.6 nM	% change in blood lymphocyte count from predose [10]: -25%; Activity [11]: -40%; Activity [12]: -30%
Cc1cc(-c2noc(-c3sc(C)c(CC(C)C)c3C)n2)cc(C)c1OCC(O)CNC(=O)CO (racemic)	74 nM	0.5 nM	% change in blood lymphocyte count from predose [10]: -93%; Activity [11]: -86%; Activity [12]: -78%
Cc1cc(-c2noc(-c3cc(CC(C)C)c(C)s3)n2)cc(C)c1OCC(O)CNC(=O)CO (racemic)	236 nM	1.5 nM	% change in blood lymphocyte count from predose [10]: -91%; Activity [11]: -78%; Activity [12]: -77%
Cc1cc(-c2noc(-c3ccc(CC(C)C)s3)n2)cc(C)c1OCC(O)CNC(=O)CO (racemic)	247 nM	0.6 nM	Activity [16]: Dose-dependent effect; concentration at 24 h [17]: 23 ng/mL; concentration at 6 h [18]: 680 ng/mL; concentration at 3 h [19]: 1010 ng/mL; Activity [15]: 14%; % change in blood lymphocyte count from predose [10]: -66%; Activity [11]: -79%; Activity [12]: -75%
CCCCc1ccc(-c2nc(-c3cc(C)c(OCC(O)CNC(=O)CO)c(C)c3)no2)s1 (racemic)	1250 nM	4.7 nM	% change in blood lymphocyte count from predose [10]: 18%; Activity [11]: -52%; Activity [12]: -66%
CCCc1ccc(-c2nc(-c3cc(C)c(OCC(O)CNC(=O)CO)c(C)c3)no2)s1 (racemic)	1150 nM	0.9 nM	% change in blood lymphocyte count from predose [10]: 31%; Activity [11]: -59%; Activity [12]: -65%
CCc1ccc(-c2nc(-c3cc(C)c(OCC(O)CNC(=O)CO)c(C)c3)no2)s1 (racemic)	1860 nM	4.3 nM	concentration at 24 h [17]: < 2 ng/mL; concentration at 6 h [18]: 190 ng/mL; concentration at 3 h [19]: 490 ng/mL
Cc1cc(CCC(=O)c2sc(C)c3c2CCC(C)(C)C3)cc(C)c1OCC(O)CNC(=O)CO (racemic)	392 nM	0.5 nM	
Cc1cc(CCC(=O)c2sc(C)c3c2CCC(C)(C)C3)cc(C)c1OCC(O)CNCCC(=O)O (racemic)	569 nM	1.2 nM	
Cc1cc(CCC(=O)c2sc(C)c3c2CCC(C)(C)C3)cc(C)c1OCC(O)CN1CC(C(=O)O)C1 (racemic)	1760 nM	4.3 nM	
CCc1cc(CCC(=O)c2sc(C)c3c2CCC(C)(C)C3)cc(C)c1OCC(O)CNC(=O)CO (racemic)	4420 nM	1.2 nM	
CCc1cc(CCC(=O)c2sc(C(F)(F)F)c3c2CCC(C)(C)C3)cc(C)c1OCC(O)CNC(=O)CO (racemic)	242 nM	1.3 nM	
CCc1cc(CCC(=O)c2sc(OC)c3c2CCC(C)(C)C3)cc(C)c1OCC(O)CNC(=O)CO (racemic)	3910 nM	1.3 nM	
CCc1cc(-c2noc(-c3scc4c3CCC(C)(C)C4)n2)cc(C)c1OCC(O)CNC(=O)CO (racemic)	314 nM	1.7 nM	Ratio EC50 [13]: 100
CCc1cc(-c2noc(-c3sc(C)c4c3CCC(C)(C)C4)n2)cc(C)c1OCC(O)CNC(=O)CO (racemic)	122 nM	1.5 nM	
Cc1cc(CCC(=O)c2sc(C)c3c2CCC(C)(C)C3)cc(C)c1OCC(O)CN (racemic)	> 10000 nM	7 nM	
Cc1cc(CCC(=O)c2sc(C)c3c2CCC(C)(C)C3)cc(C)c1OCC(O)CNCCO (racemic)	> 10000 nM	14 nM	

From ChEMBL document CHEMBL3120099, “Novel S1P(1) receptor agonists--part 2: from bicyclo[3.1.0]hexane-fused thiophenes to isobutyl substituted thiophenes” (J Med Chem, 2014)
